Reference: ChEMBL document CHEMBL1153833, “Effect of dosing and dosing frequency on the efficacy of ceftizoxime and the emergence of ceftizoxime resistance during the early development of murine abscesses caused by Bacteroides fragilis and Enterobacter cloacae mixed infection” (Antimicrob Agents Chemother, 2007)
In brackets after ≈: the same amount, converted by molar mass. Activity calls are given as the source filed them.

How the values were obtained:
[1] = tested on: Bacteroides fragilis; experiment: Antimicrobial activity against Bacteroides fragilis ATCC 23745 infected BALB/c mouse mixed infection abscesses model co-infected with Enterobacter cloacae isolate 22491 assessed as reduction in bacterial load per abscess at 384 mg/kg/day administered every 8 hrs; assay type: functional
How it was run: (§1)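 Female BALB/c mice (12-18 wk) injected s.c. on both flanks with 10^7 CFU each of B. fragilis and E. cloacae plus 4 mg autoclaved cecal contents. CZX was given s.c. from 30 min before inoculation for 24 h, two mice per group. Abscesses were homogenized in PBS and plated in duplicate: E. cloacae on EM agar (aerobic, 24 h), B. fragilis on WC agar with gentamicin (anaerobic, 48 h). Result is mean log10 CFU/abscess of four abscesses ± SEM versus untreated; threshold 1.7 log10.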

[2] = tested on: Bacteroides fragilis; experiment: Antimicrobial activity against Bacteroides fragilis ATCC 23745 infected BALB/c mouse mixed infection abscesses model co-infected with Enterobacter cloacae isolate 22491 assessed as bacterial killing at 6 mg/kg/day administered every 2 hrs; assay type: functional, organism-based; how it was run: as §1
[3] = tested on: Bacteroides fragilis; experiment: Antimicrobial activity against Bacteroides fragilis ATCC 23745 infected BALB/c mouse mixed infection abscesses model co-infected with Enterobacter cloacae isolate 22491 assessed as reduction in bacterial load per abscess at 1536 mg/kg/day administered every 8 hrs; assay type: functional; how it was run: as §1
[4] = tested on: Enterobacter cloacae; experiment: Antimicrobial activity against Enterobacter cloacae isolate 22491 infected BALB/c mouse mixed infection abscesses model co-infected with Bacteroides fragilis ATCC 23745 assessed as increase in resistant bacterial count per abscess at 96 mg/kg/day administered every 2 hrs; assay type: functional
How it was run: (§2)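 Mixed subcutaneous flank abscesses in female SPF BALB/c mice (10^7 CFU of each strain plus 4 mg autoclaved cecal contents). Drug given subcutaneously, starting 30 min before inoculation, for 24 h. Abscesses homogenized in PBS. Resistant E. cloacae counted on WC agar with 16x MIC (48 h aerobic, 37°C) and total counts on drug-free EM agar. Groups of two mice.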

[5] = tested on: Enterobacter cloacae; experiment: Antimicrobial activity against Enterobacter cloacae isolate 22491 infected BALB/c mouse mixed infection abscesses model co-infected with Bacteroides fragilis ATCC 23745 assessed as increase in resistant bacterial count per abscess at 6 mg/kg/day administered every 4 hrs; assay type: functional; how it was run: as §2
[6] = tested on: Enterobacter cloacae; experiment: Antimicrobial activity against Enterobacter cloacae isolate 22491 infected BALB/c mouse mixed infection abscesses model co-infected with Bacteroides fragilis ATCC 23745 assessed as reduction in bacterial load per abscess at 1536 mg/kg/day administered every 8 hrs; assay type: functional; how it was run: as §1
[7] = tested on: Bacteroides fragilis; experiment: Antimicrobial activity against Bacteroides fragilis ATCC 23745; assay type: functional
[8] = fT>MIC in Enterobacter cloacae isolate 22491-infected BALB/c mouse at 100 mg/kg; assay type: functional
[9] = tested on: Bacteroides fragilis; experiment: Antimicrobial activity against Bacteroides fragilis ATCC 23745 infected BALB/c mouse mixed infection abscesses model co-infected with Enterobacter cloacae isolate 22491 assessed as inhibition of emergence of resistance mutation; assay type: functional, organism-based
How it was run: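 Female SPF BALB/c mice (12–18 weeks, 20–25 g) injected subcutaneously on both flanks with 10^7 CFU B. fragilis, 10^7 CFU E. cloacae and 4 mg ACC. Drug given subcutaneously at 6–1,536 mg/kg/day, q2h–q8h, beginning 30 min before inoculation, for 24 h. B. fragilis mutants counted on WC agar with 16x MIC plus 100 mg/liter gentamicin, 72 h anaerobic, 37°C.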

[10] = tested on: Enterobacter cloacae; experiment: Antimicrobial activity against Enterobacter cloacae isolate 22491; assay type: functional
[11] = tested on: Enterobacter cloacae; experiment: Antimicrobial activity against Enterobacter cloacae isolate 22491 infected BALB/c mouse mixed infection abscesses model co-infected with Bacteroides fragilis ATCC 23745 assessed as increase in resistant bacterial count per abscess at 24 mg/kg/day administered every 4 hrs; assay type: functional; how it was run: as §2
[12] = Ratio of fAUC to MIC in Enterobacter cloacae isolate 22491 infected BALB/c mouse mixed infection abscesses model co-infected with Bacteroides fragilis ATCC 23745; assay type: functional
[13] = tested on: Enterobacter cloacae; experiment: Antimicrobial activity against Enterobacter cloacae isolate 22491 infected BALB/c mouse mixed infection abscesses model co-infected with Bacteroides fragilis ATCC 23745 assessed as reduction in bacterial load per abscess at 384 mg/kg/day administered every 8 hrs; assay type: functional; how it was run: as §1
[14] = tested on: Mus musculus; experiment: Unbound Cmax (fCmax) in Bacteroides fragilis ATCC 23745 and Enterobacter cloacae isolate 22491-infected BALB/c mouse mixed infection abscesses model at 100 mg/kg administered as single dose; assay type: ADME, organism-based; set-up: dose 100 mg/kg; conditions: in vivo
How it was run: (§3)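 Single s.c. dose of 100 mg/kg CZX in groups of three infected mice, 4 days after inoculation. Orbital blood taken at 10-360 min. Serum CZX measured in duplicate by agar diffusion bioassay against E. coli strain 62. One-compartment open model; unbound values assume 13% serum protein binding.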

[15] = tested on: Enterobacter cloacae; experiment: Antimicrobial activity against Enterobacter cloacae isolate 22491 infected BALB/c mouse mixed infection abscesses model co-infected with Bacteroides fragilis ATCC 23745 assessed as bacterial killing at 96 mg/kg/day administered every 4 hrs; assay type: functional, organism-based; how it was run: as §1
[16] = tested on: Enterobacter cloacae; experiment: Antimicrobial activity against Enterobacter cloacae isolate 22491 infected BALB/c mouse mixed infection abscesses model co-infected with Bacteroides fragilis ATCC 23745 assessed as bacterial killing at 24 mg/kg/day administered every 4 hrs; assay type: functional, organism-based; how it was run: as §1
[17] = Half life in Bacteroides fragilis ATCC 23745 and Enterobacter cloacae isolate 22491-infected BALB/c mouse mixed infection abscesses model at 100 mg/kg administered as single dose; assay type: ADME, organism-based; set-up: dose 100 mg/kg; conditions: in vivo; how it was run: as §3
[18] = tested on: Enterobacter cloacae; experiment: Antimicrobial activity against Enterobacter cloacae isolate 22491 infected BALB/c mouse mixed infection abscesses model co-infected with Bacteroides fragilis ATCC 23745 assessed as increase in resistant bacterial count per abscess at 96 mg/kg/day administered every 4 hrs; assay type: functional; how it was run: as §2
[19] = Half life in Bacteroides fragilis ATCC 23745 and Enterobacter cloacae isolate 22491-infected BALB/c mouse mixed infection abscesses model at 100 mg/kg administered as 36 doses every 2 hrs; assay type: ADME, organism-based; set-up: dose 100 mg/kg; conditions: in vivo
How it was run: (§4)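 Infected mice received 36 doses of 100 mg/kg CZX q2h. Serum CZX measured in duplicate by agar diffusion bioassay against E. coli strain 62. One-compartment open model; unbound values assume 13% protein binding in mouse serum.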

[20] = tested on: Enterobacter cloacae; experiment: Antimicrobial activity against Enterobacter cloacae isolate 22491 infected BALB/c mouse mixed infection abscesses model co-infected with Bacteroides fragilis ATCC 23745 assessed as increase in resistant bacterial count per abscess at 24 mg/kg/day administered every 2 hrs; assay type: functional; how it was run: as §2
[21] = tested on: Enterobacter cloacae; experiment: Antimicrobial activity against Enterobacter cloacae isolate 22491 infected BALB/c mouse mixed infection abscesses model co-infected with Bacteroides fragilis ATCC 23745 assessed as increase in resistant bacterial count per abscess at 6 mg/kg/day administered every 2 hrs; assay type: functional; how it was run: as §2
[22] = tested on: Enterobacter cloacae; experiment: Antimicrobial activity against Enterobacter cloacae isolate 22491 infected BALB/c mouse mixed infection abscesses model co-infected with Bacteroides fragilis ATCC 23745 assessed as bacterial killing at 6 mg/kg/day administered every 2 hrs; assay type: functional, organism-based; how it was run: as §1
[23] = tested on: Mus musculus; experiment: Unbound Cmax (fCmax) in Bacteroides fragilis ATCC 23745 and Enterobacter cloacae isolate 22491-infected BALB/c mouse mixed infection abscesses model at 100 mg/kg administered as 36 doses every 2 hrs; assay type: ADME, organism-based; set-up: dose 100 mg/kg; conditions: in vivo; how it was run: as §4
[24] = tested on: Bacteroides fragilis; experiment: Antimicrobial activity against Bacteroides fragilis ATCC 23745 infected BALB/c mouse mixed infection abscesses model co-infected with Enterobacter cloacae isolate 22491 assessed as bacterial killing at 96 mg/kg/day administered every 4 hrs; assay type: functional, organism-based; how it was run: as §1
[25] = tested on: Enterobacter cloacae; experiment: Antimicrobial activity against Enterobacter cloacae isolate 22491 assessed as mutation prevention concentration; assay type: functional
How it was run: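 Overnight culture concentrated to 10^10 CFU/ml by centrifugation. 1 ml spread over five agar plates containing drug, first at twofold dilutions, then at linear increments. Plates read after 18 h at 37°C. MPC taken as the lowest concentration giving no colonies from 10^10 bacteria. Colonies from the highest concentration were subcultured drug-free to check mutant stability.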

[26] = tested on: Bacteroides fragilis; experiment: Antimicrobial activity against Bacteroides fragilis ATCC 23745 infected BALB/c mouse mixed infection abscesses model co-infected with Enterobacter cloacae isolate 22491 assessed as bacterial killing at 24 mg/kg/day administered every 4 hrs; assay type: functional, organism-based; how it was run: as §1

SMILES: CO/N=C(\C(=O)N[C@@H]1C(=O)N2C(C(=O)O)=CCS[C@H]12)c1csc(N)n1 [CEFTIZOXIME]
- log10cfu [1]: >=5
- Activity [2]: inactive
- log10cfu [3]: >=5
- log10cfu [4]: 3.8
- log10cfu [5]: 2
- log10cfu [6]: >=5
- MIC [7]: 1 µg/mL (≈ 2.61 µM)
- T>MIC [8]: 9%
- Activity [9]: Active
- MIC [10]: 0.25 µg/mL (≈ 0.652 µM)
- MIC99 [10]: 0.125 µg/mL (≈ 0.326 µM)
- log10cfu [11]: 2
- Ratio [12]: 1000
- log10cfu [13]: >=5
- Cmax_unbound [14]: 600 ng/mL
- Activity [15]: inactive
- Activity [16]: inactive
- half-life [17]: 13.8 min
- log10cfu [18]: 2
- half-life [19]: 13.2 min
- log10cfu [20]: 3.8
- log10cfu [21]: 3.8
- Activity [22]: inactive
- Cmax_unbound [23]: 600 ng/mL
- Activity [24]: inactive
- MPC [25]: 384 µg/mL
- Activity [26]: inactive
